# Source: PubChem BioAssay
# Rows were chosen to be rich in hits. Some 2.3% of all compounds tested hit in one or more screens of this group.
# TRPC6 inh = mouse TRPC6 channel inhibitors, primary screen, cell-based, HEK293, membrane potential dye; Short transient receptor potential channel 6 (Mus musculus), Q61143; ACh-evoked depolarization; active compounds read low; B-score at 10 µM; 310,000 tested, 1.1% active;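 active means B-score under library mean minus 3 SD, initial fluorescence not abnormally high, positive integrated signal ratio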;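 further: B-score derived from integrated fluorescence ratio over the kinetic read; more negative B-score means stronger inhibition of depolarization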
# TRPC4 inh = inhibitors of mouse TRPC4 channel, primary screen, Fluo4 calcium, HEK293 TRPC4beta/mu-opioid cells. Short transient receptor potential channel 4 (Mus musculus), Q9QUQ5. DAMGO-evoked Fluo4 calcium flux; active compounds read low. B-score at 10 µM. 300,000 tested, 0.39% active. AID 2247, 2010;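 active means B-score over 3 SD under the library average, no early fluorescence shift, positive overall ratio signal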
#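 Assay system: HEK293 cells with stable TRPC4beta plus mu-opioid receptor expression. Dosing: single dose. Measured by: Fluo4 Ca2+ flux fluorescence. Also added: DAMGO in two steps, submaximal then maximal. Read-out: B score from integrated Fluo4 fluorescence ratio.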
# TRPC6 activator = mouse TRPC6 channel activators, primary screen, cell-based, HEK293, membrane potential dye; Short transient receptor potential channel 6 (Mus musculus), Q61143; HEK293-TRPC6 membrane potential dye fluorescence; active compounds read high; B-score at 10 µM; 310,000 tested, 0.13% active;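 active means B-score of the integrated fluorescence ratio above library mean plus 3 SD, and starting fluorescence ratio within library mean plus 5 SD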;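 further: higher score means more depolarization so channel activation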
# TRPC4 PAM = positive allosteric modulators of TRPC4, primary screen, cell-based, mouse TRPC4beta, HEK293 mu-opioid, Fluo-4 calcium | DAMGO EC20, Fluo-4 Ca2+ flux; active compounds read high | 310,000 tested, 0.42% active | B-score at 10 µM | AID 2227, 2009;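 active means B-score of calcium response area above 5 SD of library B-scores, with initial fluorescence ratio within 5 SD of library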;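 further: B-score of integrated fluorescence ratio over time as area under calcium response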
# TRPC4 agonist = activators of mouse TRPC4 channel, primary screen, Fluo4 calcium, HEK293 TRPC4beta/mu-opioid cells; Short transient receptor potential channel 4 (Mus musculus), Q9QUQ5; Fluo4 calcium fluorescence; active compounds read high; B-score at 10 µM; 310,000 tested, 0.49% active;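 active means B-score above 5 SD of library B-scores, and initial fluorescence ratio not above library mean plus 5 SD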;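 further: positive B-score marks a calcium rise read as TRPC4 activation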
#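 Assay system: HEK293 cells stably co-expressing mouse TRPC4beta and mu-opioid receptor / Timing: Fluo4 dye loading 45 min at room temperature, 110 s recording / Signal: Fluo4 calcium-sensitive dye fluorescence, kinetic, 1 Hz baseline / Read-out: integrated baseline-normalised fluorescence ratio, converted to per-well B score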
# DNA FID counter = compounds displacing fluorescent DNA intercalator, primary screen, artefact control for HCV NS3 helicase inhibitor project, biochemical, FID fluorescence | AID 1845, 2009 | DNA fluorescent intercalator displacement | inhibition, % at 7.9 µM | 290,000 tested, 0.17% active; in the data active means inhibition above about 37%;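 further: 0% = vehicle and 100% = reference compound; higher means more ethidium bromide displaced from hairpin DNA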
# An asterisk follows results filed as active; i = inactive; . = no result shown.
SMILES,TRPC6 inh,TRPC4 inh,TRPC6 activator,TRPC4 PAM,TRPC4 agonist,DNA FID counter
Fc1ccc(NCc2cn3ccccc3n2)cc1,i,i,i,i,i,-1
O=C(O)c1ccc2c(=O)n3c(nc2c1)/C(=C/c1ccc(Cl)cc1Cl)CC3,i,i,i,i,i,-20
Cc1nnc(SCC(=O)NNC(=O)COc2ccc(Cl)cc2)n1C,i,i,i,i,i,-11
CSCCC(NC(=O)COc1ccccc1)C(=O)N1CCCC(C)C1 (configuration not stated),i,i,i,i,i,-22
CC(NC(=O)CSc1ncccc1C(=O)O)C1CC2CCC1C2 (configuration not stated),i,i,i,i,i,0
Cn1c(NCc2ccccc2Cl)nc2ccccc21,i,i,i,i,i,.
CCNC(=S)Nc1ccc(OCc2nc3ccccc3s2)cc1,i,i,i,i,i,-19
COc1ccc(S(=O)(=O)N2CCC(C(=O)NCc3ccncc3)CC2)cc1OC,i,i,i,i,i,-4
CC(=O)C1=C(O)C(=O)N(c2ccc(S(N)(=O)=O)cc2)C1c1cccc([N+](=O)[O-])c1 (configuration not stated),i,i,i,i,i,2
CC1CCN(CCCOc2ccc(OCc3ccccc3)cc2)CC1,i,-6*,i,i,i,25
CCCC(=O)N/C(N)=N/c1nc(C)c2ccccc2n1,i,i,i,19*,i,-9
CCOC(=O)C1(Cc2cccc(F)c2)CCN(Cc2cnc(C)s2)CC1,i,i,i,i,66*,-3
COCC(=O)N1CCC(Oc2ccc(C(=O)NC3Cc4ccccc4C3)cc2)CC1,i,i,i,i,i,-31
COc1ccc(Nc2c3c(nc4ccccc24)CCC3)c(OC)c1,i,-5*,i,i,i,-2
CNC(=S)N/N=C/c1cn(Cc2ccc(F)cc2)c2ccccc12,i,i,i,11*,i,-10
Cc1cc(NS(=O)(=O)c2ccc(NC(=O)COc3ccc(Cl)c(C)c3)cc2)no1,i,-6*,i,i,i,-31
CCOC(=O)N1CCC(NCCNC(=O)c2cccs2)CC1,i,i,i,i,i,7
OCC1(CCc2ccccc2)CCN(Cc2cc(F)ccc2-n2cccn2)CC1,i,i,i,i,82*,18
Cc1ccc(CN2C(=O)c3ccccc3Sc3ccc(C(=O)NCCN4CCOCC4)cc32)cc1,i,i,i,i,i,24
CCCn1c(NC(=O)c2cccc(S(=O)(=O)N3CCCC3)c2)nc2ccccc21,i,-6*,i,43*,i,-27
COc1ccc(C(=O)NC2CCN(CC(=O)NCc3ccccc3F)CC2)cc1,i,i,i,i,i,-6
Clc1ccc(C[n+]2cc(-c3ccccc3)n3c2CCC3)cc1Cl,i,-6*,i,i,i,21
CCOC(=O)c1c(C)n(-c2ccc(C)cc2)c2ccc(OCC(O)CNCC3CCCO3)cc12 (configuration not stated),i,i,i,33*,i,27
CN(C)c1ccc(/C=C/C(=O)c2cccc(Br)c2)cc1,i,i,i,18*,99*,-2
Cc1ccc(C(=O)c2cc([N+](=O)[O-])ccc2N2CCOCC2)cc1C,i,i,i,i,i,1
SMILES,TRPC6 inh,TRPC4 inh,TRPC6 activator,TRPC4 PAM,TRPC4 agonist,DNA FID counter
Cc1nnc(NC(=O)C(C)Sc2nnc(-c3ccco3)n2C(C)C)s1 (configuration not stated),i,i,i,i,i,-30
O=[N+]([O-])c1ccccc1NC1CCN(Cc2ccccc2)CC1,i,i,i,i,i,6
CN(CC(=O)Nc1sc2c(c1C#N)CCCCC2)Cc1nc2ccccc2c(=O)[nH]1,i,i,i,16*,i,-7
CCCOc1ccc(C(=O)NNC(=S)NC(=O)c2cccs2)cc1,i,i,i,i,175*,-41
CCOC(=O)c1ccc2ncc(C(=O)OCC)c(NCCN3CCOCC3)c2c1,i,i,i,i,i,-12
CCOC(=O)C1CCCN(C(=O)c2ccccc2NC(=O)C2=C(C)OCCS2)C1 (configuration not stated),i,i,i,i,i,-14
CC(C)(C)N=C1NN=C(c2cc3ccccc3o2)CS1,i,i,i,11*,i,-2
CN(C)CCCOc1cccc(Oc2ccccc2)c1,i,i,i,12*,i,12
COc1cccc(CN2CCNC(=O)C2CC(=O)N(C)CCc2ccccn2)c1OC (configuration not stated),i,i,i,i,93*,-11
Cc1ccc(C)c2[nH]c(=O)c(CN(Cc3nnnn3C3CCCCC3)CC3CCCO3)cc12 (configuration not stated),i,-6*,i,i,i,-7
CC(C)Cc1ccc(C(C)C(=O)Nc2ccc(O)cc2)cc1 (configuration not stated),i,i,i,i,52*,-11
O=C1CCC(=O)N1c1ccc(NC2CCN(Cc3ccccc3)CC2)c([N+](=O)[O-])c1,i,i,i,i,83*,11
COc1cc(/C=C(\NC(=O)c2ccccc2)C(=O)NC(C(=O)O)c2ccccc2)cc(OC)c1OC (configuration not stated),i,i,i,i,i,-34
Nc1[nH][nH]c(=O)c1N=Nc1cccc(Cl)c1,i,i,i,10*,i,9
CC(C)C(=O)Nc1ccc(C(=O)Nc2nnc(C(C)(C)C)s2)cc1,i,-6*,i,i,i,-18
Cc1ccc(Sc2ccc(CN3CCCC3)cc2[N+](=O)[O-])cc1,i,i,i,i,i,23
Cn1c(=N)n(CC(=O)c2ccc(Br)cc2)c2ccccc21,i,i,i,i,i,.
COc1ccc2c(c1)C=C(CN1CCC(CO)(CCc3ccccc3)CC1)CO2,i,-6*,i,i,i,5
